Reference: ChEMBL document CHEMBL1153528, “Modeling of the aryl hydrocarbon receptor (AhR) ligand binding domain and its utility in virtual ligand screening to predict new AhR ligands” (J Med Chem, 2009)

Experiments:
Assay type in all cases: cell-based; call rule not given here
[1] = target: T1, Aryl hydrocarbon receptor (AhR) ligand-binding domain (Mus musculus, UniProt P30561); test: Induction of mouse AhR LBD transcriptional activity in mouse hepa1 cells transfected with AhR response element co expressed with XRE after 6 hrs by luciferase reporter gene assay relative to control; settings: read-out: FC
T1 sequence (P30561 whole entry): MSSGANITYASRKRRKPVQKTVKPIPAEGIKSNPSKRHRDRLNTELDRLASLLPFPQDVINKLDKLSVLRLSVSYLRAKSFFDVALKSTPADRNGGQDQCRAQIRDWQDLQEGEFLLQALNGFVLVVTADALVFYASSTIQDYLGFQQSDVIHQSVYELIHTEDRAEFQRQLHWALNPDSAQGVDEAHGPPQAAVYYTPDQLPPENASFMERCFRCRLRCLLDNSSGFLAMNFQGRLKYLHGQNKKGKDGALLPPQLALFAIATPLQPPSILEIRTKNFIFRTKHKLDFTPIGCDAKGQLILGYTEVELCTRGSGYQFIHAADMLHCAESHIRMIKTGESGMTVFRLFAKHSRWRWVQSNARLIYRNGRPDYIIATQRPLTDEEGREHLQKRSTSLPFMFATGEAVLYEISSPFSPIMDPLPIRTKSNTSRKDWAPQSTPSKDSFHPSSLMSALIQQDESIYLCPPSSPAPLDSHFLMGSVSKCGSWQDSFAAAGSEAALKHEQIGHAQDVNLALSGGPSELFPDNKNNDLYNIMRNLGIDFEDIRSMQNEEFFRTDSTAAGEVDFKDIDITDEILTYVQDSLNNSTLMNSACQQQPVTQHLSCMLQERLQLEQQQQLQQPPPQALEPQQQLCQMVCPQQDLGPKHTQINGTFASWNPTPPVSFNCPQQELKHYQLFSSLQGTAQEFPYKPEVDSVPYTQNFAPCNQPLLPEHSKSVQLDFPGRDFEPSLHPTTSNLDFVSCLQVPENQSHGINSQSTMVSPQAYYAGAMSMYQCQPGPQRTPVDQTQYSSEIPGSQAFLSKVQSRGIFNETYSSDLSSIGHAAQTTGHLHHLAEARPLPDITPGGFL
Method in brief: (§1)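 Mouse Hepa1 cells carrying an AhRE/XRE-luciferase reporter, grown in DMEM/10% FBS with penicillin/streptomycin under 5% CO2. Test agents from DMSO stocks, final 20 µM, were applied for 6 h and reporter activity then measured. Fold activation was graded: ≥8 very strong, >4 strong, […].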

[2] = target: T2, Aryl hydrocarbon receptor (Mus musculus, UniProt P30561); test: Induction of nuclear translocation of AhR from cytosol in mouse Hepa1 cells at 20 uM after 60 mins using DAPI staining by microscopic analysis; settings: hepa1, 1 h
T2 sequence (P30561 whole entry): T1 sequence (P30561 whole entry)
Method in brief: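 Hepa1 cells given test agents for 60 min, then fixed. They were immunostained for AhR with FITC-labelled secondary antibody and counterstained with DAPI for nuclei. AhR nuclear localization was imaged by fluorescence microscopy.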

[3] = target: T2, Aryl hydrocarbon receptor; test: Effect on AhR-mediated CYP1A1 activation in mouse Hepa1c1c12 cells at 20 uM after 18 hrs by Western blot analysis; settings: in the assay text read “semi-quantitative RT-PCR analysis” for “Western blot analysis”
Method in brief: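 Pair of Hepa1c1c7-derived lines: C12 (much reduced AhR) and C12 re-expressing WT AhR. Cells in DMEM/10% FBS with antibiotics under 5% CO2 were given 20 µM for 18 h, vehicle 0.1% DMSO, TCDD 1 nM as reference. Target genes (CYP1A1, NADPH-QO) assessed by semi-quantitative RT-PCR with GAPDH control. AhR shown by blot of 30 µg whole-cell lysate.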

[4] = target: T2, Aryl hydrocarbon receptor; test: Induction of mouse AhR LBD transcriptional activity in mouse hepa1 cells transfected with AhR response element co expressed with XRE at 20 uM after 6 hrs by luciferase reporter gene assay in presence of 6-hydroxy-7-methoxyflavone; method in brief: as §1

O=c1cc(-c2ccccc2O)oc2c(O)c(O)ccc12 was tested. Which fold induction at 6 h [1] did it give?
The fold induction at 6 h was 2.8.

Cc1ccc2oc(-c3ccccc3)c(O)c(=O)c2c1 was tested. Which fold induction at 6 h [1] did it give?
The fold induction at 6 h was 2.5.

Which fold induction at 6 h [1] does the source give for COc1ccc2c(=O)c(-c3ccccc3)coc2c1 here?
Its fold induction at 6 h is 2.7.

What does the source list for O=C1CC(c2ccccc2)Oc2cc(O)cc(O)c21 (single isomer, unassigned) [PINOCEMBRIN]?
Activity [2]: Active; Activity [3]: Active; fold induction at 6 h [1]: 8

Which fold induction at 6 h [1] does the source give for Clc1cc2c(cc1Cl)Oc1cc(Cl)c(Cl)cc1O2 [2,3,7,8-TETRACHLORODIBENZO-P-DIOXIN] here?
The fold induction at 6 h was 21.

For Cc1ccc2oc(-c3ccccc3)cc(=O)c2c1 [6-METHYLFLAVONE], which fold induction at 6 h [1] is on record?
The fold induction at 6 h was 4.8.

Which results are given for COc1cc(O)c2c(=O)cc(-c3ccccc3)oc2c1 [TECHTOCHRYSIN]?
Activity [2]: Active; Activity [4]: Not Active; Activity [3]: Active; fold induction at 6 h [1]: 11.3
